Test results: ChEMBL document CHEMBL1128466, “Synthesis and antimalarial activities of several fluorinated artemisinin derivatives” (1995)

How the values were obtained:
Format in all cases: functional
[1] = test system: Plasmodium falciparum; test: Relative activity against Plasmodium falciparum FCR3 compared to artemisinin as IC50 ratio
In short: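 In vitro screen of P. falciparum strain FCR3 cultures by a modified Desjardins method. The value is the ratio of artemisinin activity to that of each fluorinated derivative.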

[2] = test system: Plasmodium falciparum; test: Relative activity against Plasmodium falciparum W2 compared to arteether as IC50 ratio
[3] = test system: Plasmodium falciparum; test: Relative activity against Plasmodium falciparum D6 compared to arteether as IC50 ratio
[4] = test system: Plasmodium falciparum; test: Relative activity against Plasmodium falciparum D6 compared to artemisinin as IC50 ratio
[5] = test system: Plasmodium falciparum; test: Relative activity against Plasmodium falciparum W-2 compared to of IC50 value of artemisinin as IC50 ratio

C[C@@H]1CC[C@H]2[C@@](C)(O)[C@@H](OCc3ccc(F)cc3)O[C@@H]3O[C@@]4(C)CC[C@@H]1[C@]32OO4
Ratio [1]: 0.1

C[C@H]1[C@@H](CC(C)(F)F)O[C@@H]2O[C@@]3(C)CC[C@H]4[C@H](C)CC[C@@H]1[C@@]24OO3
Ratio [2]: 0.3
Ratio [3]: 0.4
Ratio [4]: 1.2
Ratio [5]: 0.5

CCO[C@H]1O[C@@H]2O[C@@]3(C)CC[C@H]4[C@H](C)C(F)(F)C[C@@H]([C@H]1C)C24OO3 (single isomer, unassigned)
Ratio [2]: 0.8
Ratio [3]: 0.5
Ratio [4]: 1.4
Ratio [5]: 1.2

C[C@@H]1CC[C@H]2[C@@](C)(O)[C@@H](OCc3c(F)c(F)c(F)c(F)c3F)O[C@@H]3O[C@@]4(C)CC[C@@H]1[C@]32OO4
Ratio [1]: 0.1

C[C@H]1[C@@H](OCc2ccc(F)cc2)O[C@@H]2O[C@@]3(C)CC[C@H]4[C@H](C)CC[C@@H]1[C@@]24OO3
Ratio [1]: 0.04

CCO[C@H]1O[C@@H]2O[C@@]3(C)CC[C@H]4[C@H](C)CC[C@@H]([C@@]1(C)O)[C@@]24OO3
Ratio [4]: 0.08
Ratio [5]: 0.06

CCO[C@H]1O[C@@H]2O[C@@]3(C)CC[C@H]4C(C)=C(F)C[C@@H]([C@H]1C)[C@@]24OO3
Ratio [2]: 0.3
Ratio [3]: 0.2
Ratio [4]: 0.6
Ratio [5]: 0.5

C[C@@H]1CC[C@H]2[C@](C)(O)[C@@H](OCC(F)(F)F)O[C@@H]3O[C@@]4(C)CC[C@@H]1[C@]32OO4
Ratio [4]: 1.8
Ratio [5]: 1.5

C[C@@H]1CC[C@H]2[C@@](C)(O)[C@@H](OCC(F)(F)F)O[C@@H]3O[C@@]4(C)CC[C@@H]1[C@]32OO4
Ratio [4]: 0.15
Ratio [5]: 0.14

C[C@H]1[C@@H](CC(F)F)O[C@@H]2O[C@@]3(C)CC[C@H]4[C@H](C)CC[C@@H]1[C@@]24OO3
Ratio [2]: 0.73
Ratio [3]: 1.3
Ratio [4]: 3.8
Ratio [5]: 1.1

CCO[C@H]1O[C@@H]2O[C@@]3(C)CC[C@H]4[C@H](C=O)CC[C@@H]([C@H]1C)[C@@]24OO3
Ratio [2]: 0.8
Ratio [3]: 0.1
Ratio [4]: 1.2
Ratio [5]: 1.4

C[C@@H]1CC[C@H]2[C@@](C)(O)[C@@H](OCc3cccc(F)c3)O[C@@H]3O[C@@]4(C)CC[C@@H]1[C@]32OO4
Ratio [1]: 0.11

C[C@@H]1CC[C@H]2[C@@](C)(O)[C@@H](OCc3ccccc3F)O[C@@H]3O[C@@]4(C)CC[C@@H]1[C@]32OO4
Ratio [1]: 0.11

CCO[C@H]1O[C@@H]2O[C@@]3(C)CC[C@H]4[C@H](C(F)F)CC[C@@H]([C@H]1C)[C@@]24OO3
Ratio [2]: 1.5
Ratio [3]: 0.3
Ratio [4]: 1
Ratio [5]: 2

CCO[C@H]1O[C@@H]2O[C@@]3(C)CC[C@H]4[C@H](C)CC[C@@H]([C@]1(C)O)[C@@]24OO3
Ratio [4]: 0.45
Ratio [5]: 0.3

CCO[C@H]1O[C@@H]2O[C@@]3(C)CC[C@H]4[C@H](C)C(=O)C[C@@H]([C@H]1C)[C@@]24OO3
Ratio [2]: 0.6
Ratio [3]: 0.05
Ratio [4]: 0.5
Ratio [5]: 1.2
